This passage reports inhibition, Time and Activity results from ChEMBL document CHEMBL2176871, “Development of ligands at γ-aminobutyrric acid type A (GABAA) receptor subtype as new agents for pain relief” (Bioorg Med Chem, 2011).

The source made the active and inactive calls. Some results are limits rather than exact numbers.

One series is filed under the species Bos taurus. The series can be described thus: Displacement of [3H]Ro151788 from GABA(A)/BzR in bovine cerebral cortex membrane at 10 uM. Format: cell membranes. In a few lines: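 Bovine cerebral cortex membranes in 50 mM Tris-citrate pH 7.4; [3H]flumazenil displacement. Compounds first tested at a fixed 10 µM; Ki determined only when inhibition exceeded 80%, using at least six concentrations. Five experiments run in triplicate; IC50 obtained by iterative curve fitting and converted to Ki with the Cheng–Prusoff equation.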
On the technique in general: Displacement assays read how much labelled ligand stays bound in the presence of the test substance.

For series [1], the system named is Mus musculus. The series can be described thus: Antihyperalgesic activity against streptozotocin-induced hyperalgesia in Swiss albino mouse […] assessed as licking latency time at 30 mg/kg, po after 60 mins by hot plate test (reference value: 10.6 +/- 0.7 secs). Format: functional. (In general: Hot-plate and tail-flick tests time the reaction to a heat stimulus.)

Series [2] relates to Mus musculus. As to the kind of experiment: Antihyperalgesic activity Swiss albino mouse […] assessed as licking latency time at 30 mg/kg, po after 60 mins by hot plate test (reference value: 17.4 +/- 1.2 secs). Format: functional. In a few lines: (§1)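 Hot plate at 52.5 ± 0.1 °C in non-diabetic male Swiss mice. Latency to licking of fore or hind paws was timed before dosing and every 15 min up to 60 min after oral dosing. Mice with pretest latencies below 12 s or above 18 s were excluded. Cut-off was 45 s.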

Series [3] concerns Mus musculus. The series can be described thus: Antihyperalgesic activity against streptozotocin-induced hyperalgesia in Swiss albino mouse […] assessed as licking latency time at 30 mg/kg, po after 45 mins by hot plate test (reference value: 10.6 +/- 0.7 secs). The class given is functional.
Series [4] deals with Mus musculus. The series can be described thus: Antihyperalgesic activity Swiss albino mouse […] assessed as licking latency time at 30 mg/kg, po after 45 mins by hot plate test (reference value: 17.4 +/- 1.2 secs). The class given is functional. In outline: as §1
Series [5] deals with Mus musculus. The series can be described thus: Antihyperalgesic activity against streptozotocin-induced hyperalgesia in Swiss albino mouse […] assessed as licking latency time at 30 mg/kg, po after 30 mins by hot plate test (reference value: 10.6 +/- 0.7 secs). The class given is functional.
Series [6] concerns Mus musculus. As to the kind of experiment: Antihyperalgesic activity Swiss albino mouse […] assessed as licking latency time at 30 mg/kg, po after 30 mins by hot plate test (reference value: 17.4 +/- 1.2 secs). The class given is functional. In outline: as §1
Series [7] relates to Mus musculus. As to the kind of experiment: Antihyperalgesic activity against streptozotocin-induced hyperalgesia in Swiss albino mouse […] assessed as licking latency time at 30 mg/kg, po after 15 mins by hot plate test (reference value: 10.6 +/- 0.7 secs). The class given is functional.
Series [8] deals with Mus musculus. As to the kind of experiment: Antihyperalgesic activity Swiss albino mouse […] assessed as licking latency time at 30 mg/kg, po after 15 mins by hot plate test (reference value: 17.4 +/- 1.2 secs). Format: functional. In a few lines: as §1
For series [9], the system named is Mus musculus. As to the kind of experiment: Anxiolytic-like activity in Swiss albino mouse at 30 mg/kg, po after 30 mins by light/dark box test. More on the design: dose 30 mg/kg. The class given is functional, organism-based. In outline: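 Male Swiss mice tested in a two-compartment light/dark box. Transfers between compartments and time spent in the lit side recorded. Compound given po 30 min before testing, in 10 ml/kg; flumazenil given i.p. for antagonism; 8 mice per group.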

Series [10] has as its system Mus musculus. As to the kind of experiment: Analgesic activity in Swiss albino mouse abdominal constriction model assessed as decrease in number of acetic acid-induced writhing at 30 to 60 mg/kg, po after 30 mins. The conditions noted are these: Abdomen. The class given is functional, organism-based. In a few lines: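 Male Swiss albino mice (23–30 g). Compounds given po in 1% CMC vehicle 30 min before the test. Acetic acid 0.6% injected i.p. at 10 ml/kg. Stretching movements were counted for 10 min, starting 5 min after the acetic acid injection. 8–15 mice per group.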
(In general: In writhing tests, fewer writhes than in controls are read as antinociception.)

In series [11] the test system is Mus musculus. The series can be described thus: Anticonvulsant activity in Swiss albino mouse […] assessed as protection against intraperitoneally administered pentylenetetrazol-induced seizures at 30 mg/kg, po after 30 mins. Format: functional. In outline: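 Male Swiss albino mice. Compounds given po and PTZ 90 mg/kg injected 30 min later; PTZ was dissolved in 0.9% NaCl saline. Clonic generalized convulsions were recorded over 30 min. Each value is the mean of 10 mice. The methods give the PTZ route as s.c. and the table footnote gives it as ip.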

Series [12] has as its system Rattus norvegicus. As to the kind of experiment: Antinociceptive activity in Sprague-Dawley rat mononeuropathy pain model assessed as increase in injured paw pressure at 100 mg/kg, po after 45 mins by paw pressure test relative to non-treated control. The class given is functional. In a few lines: (§2)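 Chronic constriction injury: loose ligatures placed on the common sciatic nerve under chloral hydrate; contralateral sham dissection. Tested 14 days after surgery. Paw pressure applied at 32 g/s; threshold taken as the force causing the first struggle; cut-off 250 g; pretest outliers (<40 g or >75 g) excluded. Oral dosing in 10 ml/kg; read at 15, 30 and 45 min; compared with a CMC-treated group.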

The subject of series [13] is Rattus norvegicus. As to the kind of experiment: Antinociceptive activity in Sprague-Dawley rat mononeuropathy pain model assessed as increase in injured paw pressure at 100 mg/kg, po after 30 mins by paw pressure test relative to non-treated control. The class given is functional. In a few lines:
as §2

The subject of series [14] is Rattus norvegicus. The series can be described thus: Antinociceptive activity in Sprague-Dawley rat mononeuropathy pain model assessed as increase in injured paw pressure at 100 mg/kg, po after 15 mins by paw pressure test relative to non-treated control. The class given is functional. In outline: as §2
Series [15] concerns Rattus norvegicus. The series can be described thus: Toxicity in Sprague-Dawley rat mononeuropathy pain model assessed as effect on contralateral paw pressure at 100 mg/kg, po after 45 mins by paw pressure test. The class given is organism-based. Also on record: dose 100 mg/kg, route oral. The conditions noted are these: in vivo, 0.75 h. In outline: (§3)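 Same sciatic-ligation rat model, 14 days after surgery. Threshold measured on the non-operated contralateral hind paw by analgesimeter at 32 g/s; first-struggle endpoint; 250 g cut-off; pretest rats outside 40–75 g rejected. Compound given po in 10 ml/kg; readings at 15, 30 and 45 min.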

The subject of series [16] is Rattus norvegicus. The series can be described thus: Toxicity in Sprague-Dawley rat mononeuropathy pain model assessed as effect on contralateral paw pressure at 100 mg/kg, po after 30 mins by paw pressure test. More on the design: dose 100 mg/kg, route oral. The class given is organism-based. The conditions noted are these: in vivo, 0.5 h. In a few lines:
as §3

For series [17], the system named is Rattus norvegicus. The series can be described thus: Toxicity in Sprague-Dawley rat mononeuropathy pain model assessed as effect on contralateral paw pressure at 100 mg/kg, po after 15 mins by paw pressure test. The class given is organism-based. Also on record: dose 100 mg/kg, route oral. The following applies: in vivo, 0.25 h. In outline: as §3
Series [18] concerns Rattus norvegicus. As to the kind of experiment: Antinociceptive activity in Sprague-Dawley rat mononeuropathy pain model assessed as increase in injured paw pressure at 30 mg/kg, po after 45 mins by paw pressure test relative to non-treated control. Format: functional. In a few lines: as §2
The subject of series [19] is Rattus norvegicus. As to the kind of experiment: Antinociceptive activity in Sprague-Dawley rat mononeuropathy pain model assessed as increase in injured paw pressure at 30 mg/kg, po after 30 mins by paw pressure test relative to non-treated control. Format: functional. In a few lines:
as §2

Series [20] deals with Rattus norvegicus. The series can be described thus: Antinociceptive activity in Sprague-Dawley rat mononeuropathy pain model assessed as increase in injured paw pressure at 30 mg/kg, po after 15 mins by paw pressure test relative to non-treated control. Format: functional. In outline:
as §2

The test system of series [21] is Rattus norvegicus. As to the kind of experiment: Toxicity in Sprague-Dawley rat mononeuropathy pain model assessed as effect on contralateral paw pressure at 30 mg/kg, po after 45 mins by paw pressure test. More on the design: dose 30 mg/kg, route oral. The conditions noted are these: in vivo, 0.75 h. Format: organism-based. In outline: as §3
In series [22] the test system is Rattus norvegicus. The series can be described thus: Toxicity in Sprague-Dawley rat mononeuropathy pain model assessed as effect on contralateral paw pressure at 30 mg/kg, po after 30 mins by paw pressure test. Format: organism-based. More on the design: dose 30 mg/kg, route oral. The following applies: in vivo, 0.5 h. In a few lines:
as §3

The test system of series [23] is Rattus norvegicus. As to the kind of experiment: Toxicity in Sprague-Dawley rat mononeuropathy pain model assessed as effect on contralateral paw pressure at 30 mg/kg, po after 15 mins by paw pressure test. Also on record: dose 30 mg/kg, route oral. Format: organism-based. The conditions noted are these: in vivo, 0.25 h. In a few lines:
as §3

One may read the inhibition as the drop in the measured response relative to a control, in per cent. Higher therefore signals a response far below the control.

For the molecule `CCCCCOc1ccc2c(c1)n1ncc(I)c1n[n+]2[O-]`, the inhibition in the series filed under Bos taurus was greater than 80%. Moreover, the Time in the series on Mus musculus [1] was found to be 9.1 s; with Mus musculus [2] it was 17.5 s; with Mus musculus [3], 10.4 s; in the series on Mus musculus [4], 17.1 s; in the series on Mus musculus [5] it was 9.8 s; with Mus musculus [6] it was 16.7 s. Further, the Time worked out at 9.2 s in the series on Mus musculus [7] and 18.3 s in the series with Mus musculus [8]. Further, the result in the series with Mus musculus [9] was Active. In addition, the result in the series with Mus musculus [10] was inactive. In addition, the Activity with Mus musculus [11] was 0%; with Rattus norvegicus [12], 33.9 g; in the series on Rattus norvegicus [13] it was 38.4 g; in the series with Rattus norvegicus [14] it was 39.2 g; in the series with Rattus norvegicus [15], 60.5 g; in the series on Rattus norvegicus [16], 61.3 g. For the same molecule, the Activity in the series with Rattus norvegicus [17] is 57.4 g; in the series on Rattus norvegicus [18] it was 34.2 g; in the series with Rattus norvegicus [19] it was 37.5 g; in the series with Rattus norvegicus [20], 35.6 g; in the series with Rattus norvegicus [21] it was 63.1 g; with Rattus norvegicus [22], 61.2 g. Further, in the series with Rattus norvegicus [23], the Activity came to 57.3 g.
